Common to all, as to type: functional, Blood
The species named for assay [1] is Rattus norvegicus. As to the kind of experiment: Oral hypotensive activity in spontaneously hypertensive rats by using tail-cuff method measured as the initial BP. In outline: (§1)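 Okamoto-Aoki strain spontaneously hypertensive rats. Compounds were suspended in distilled water with Tween 80 and given orally every day at 50, 30, 10 or 3 mg/kg. Systolic BP was measured by tail-cuff plethysmography on day 1 (predose and 2 h), day 3 (predose and 2 h) and day 5 (predose, 2 and 4 h). The screen used 4 rats; dose-response used 4–8 rats per dose.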

For assay [2], the species on record is Rattus norvegicus. As to the kind of experiment: Oral hypotensive activity in spontaneously hypertensive rats by using tail-cuff method measured as change in systolic BP. In outline: (§2)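 Okamoto-Aoki spontaneously hypertensive rats. Compound suspended in distilled water with Tween 80, given po daily, screening dose 50 mg/kg, dose-response at 50, 30, 10 or 3 mg/kg unless stated. Systolic BP by tail-cuff plethysmography on day 1 predose and 2 h, day 3 predose and 2 h, and day 5 predose, 2 and 4 h. Reported as peak decrease on day 3 (or day 5) at 2 h ± SEM. n = 4 in screen, 4–8 per dose.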

Assay [3] has as its system Rattus norvegicus. Put plainly: (§3) Oral hypotensive activity in spontaneously hypertensive rats by using tail-cuff method measured as change in systolic BP at the dose of 10 mg/kg po. In outline: (§4)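 SHR of the Okamoto-Aoki strain, dosed orally every day with compound suspended in distilled water with Tween 80. Systolic pressure was taken by tail-cuff plethysmography on day 1 (predose, 2 h), day 3 (predose, 2 h) and day 5 (predose, 2 and 4 h). Initial BP is the pretreatment systolic pressure, with 4–8 rats per dose in the dose-response screen.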

For assay [4], the system named is Rattus norvegicus. Put plainly: (§5) Oral hypotensive activity in spontaneously hypertensive rats by using tail-cuff method measured as change in systolic BP at the dose of 25 mg/kg po. In outline: as §4
For assay [5], the system named is Rattus norvegicus. As to the kind of experiment: (§6) Oral hypotensive activity in spontaneously hypertensive rats by using tail-cuff method measured as change in systolic BP at the dose of 50 mg/kg po. A digest of the protocol: as §1
Assay [6] has as its system Rattus norvegicus. Put plainly: (§7) Oral hypotensive activity in spontaneously hypertensive rats by using tail-cuff method measured as change in systolic BP at the dose of 5 mg/kg po. In outline: as §1
The subject of assay [7] is Rattus norvegicus. The description is as §3. In outline: as §2
The source holds these as a separate data set.

Assay [8] concerns Rattus norvegicus. The description is as §5. A digest of the protocol:
as §2
This is another data set of the same source.

The subject of assay [9] is Rattus norvegicus. Described as §6. In outline:
as §2
This is another data set of the same source.

The subject of assay [10] is Rattus norvegicus. Described as §7. A digest of the protocol:
as §2
This is another data set of the same source.

The subject of assay [11] is Rattus norvegicus. Described as §7. In outline: as §4
The source holds these as a separate data set.

The species named for assay [12] is Rattus norvegicus. As to the kind of experiment: Hypotensive activity in renal hypertensive rats by using tail-cuff method measured as BP on (1/2) day/h postdrug. In outline: (§8)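 Renal hypertension made in male Sprague-Dawley rats (Grollman modification). Under pentobarbital (50 mg/kg ip), the right kidney was removed and silk sutures tied around both poles of the left kidney to constrict it. After 3 weeks, rats with systolic BP >150 mmHg were used. Compound given po daily to 4 rats. Systolic BP by tail-cuff plethysmography at the listed day/hour after dosing.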

The species entered for assay [13] is Rattus norvegicus. As to the kind of experiment: Hypotensive activity in renal hypertensive rats by using tail-cuff method measured as BP on (2/0) day/h postdrug. In outline: as §8
Assay [14] is filed under the species Rattus norvegicus. Put plainly: Hypotensive activity in renal hypertensive rats by using tail-cuff method measured as BP on (2/2) day/h postdrug. A digest of the protocol:
as §8

The species named for assay [15] is Rattus norvegicus. As to the kind of experiment: Hypotensive activity in renal hypertensive rats by using tail-cuff method measured as BP on (3/0) day/h postdrug. In outline: as §8
The species entered for assay [16] is Rattus norvegicus. As to the kind of experiment: Hypotensive activity in renal hypertensive rats by using tail-cuff method measured as BP on (3/2)day/h postdrug. A digest of the protocol:
as §8

For assay [17], the species on record is Rattus norvegicus. Put plainly: Hypotensive activity in renal hypertensive rats by using tail-cuff method measured as initial BP. In outline: as §8

On to `OCCN1CCC2(CC1)Oc1ccccc1C2n1cccc1` (stereo not given), for which the BP in assay [1] came out at 170 mmHg. In [2], this compound gave a Delta blood pressure of 39 mmHg.
Turning to `c1ccc(CN2CCC3(C2)Oc2ccccc2C3n2cccc2)cc1` (stereo not given), the BP in assay [3] was determined as 171 mmHg; in assay [4], 185 mmHg; in assay [5] it was 211 mmHg; in assay [6], 198 mmHg. The Delta blood pressure in assay [7] is -10 mmHg; in assay [8], 18 mmHg; in assay [9], 42 mmHg; in assay [10], 27 mmHg.
Regarding `CCN(CC)CCN1CCC2(CC1)Oc1ccccc1C2n1cccc1` (stereo not given), the BP in assay [1] is given as 185 mmHg. Further, the Delta blood pressure in assay [2] is listed as 38 mmHg.
`c1ccc2c(c1)OC1(CCNC1)C2n1cccc1` (stereo not given): the BP in assay [3] is listed as 179 mmHg; in [4], 181 mmHg; in assay [5], 223 mmHg; in assay [6], 200 mmHg. Further, the Delta blood pressure in [3] is given as 36 mmHg; in [4], 13 mmHg; in assay [5] it was 58 mmHg; in [11] it was 17 mmHg.
In [5] (50 mg/kg), `CN1CCC2(C1)Oc1ccccc1C2n1cccc1` (stereo in doubt; 10) came in with a BP of 197 mmHg and a Delta blood pressure of 38 mmHg.
The corresponding values for `CN1CCC2(C1)Oc1ccccc1C2n1cccc1` (stereo in doubt; 11) are 180 mmHg and 14 mmHg.
Take `C[C@H](CS)C(=O)N1CCC[C@H]1C(=O)O` [CAPTOPRIL]: the BP is reported as 181 mmHg in assay [12]; 185 mmHg in assay [13]; 169 mmHg in assay [14]; 163 mmHg in [15]; 152 mmHg in [16]; 192 mmHg in assay [17].

The values above are taken from ChEMBL document CHEMBL1122463, “2,3-dihydro-3-(1-pyrryl)spiro[benzofuran-2,4'-piperidine]s and 2,3-dihydro-3-(1-pyrryl)spiro[benzofuran-2,3'-pyrrolidine]s: novel antihypertensive agents” (1983).
